From PubChem BioAssay
LEDGF integ inh: blocks HIV-1 LEDGF/p75-dependent DNA integration; 0.64% of 370,000 active; inhibition, % at 3.7 µM; AID 743269; TR-FRET IN-LEDGF/p75 DNA integration, Eu/Cy5;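 active = inhibition above the screen-wide mean plus 3 SD, cut at about 13% in these data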;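 also: signal is the Cy5 over europium emission ratio at 671 and 618 nm; 0% = plate median of compound wells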
CSN inh: inhibitors of human CSN-mediated cullin deneddylation; Purified CSN, SCF-Nedd8-OG deneddylation, fluorescence polarization; Q92905; 0.38% of 360,000 active; inhibition, % at 12.5 µM;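 active = pattern-corrected inhibition above about 35%, with an unprinted fluorescence ratio check between 0.5 and 1.5, limit read from the data, passing the limit was not always enough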;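 also: 0% = enzyme with substrate and 100% = substrate without enzyme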
Target sequence (Q92905 whole entry, looked up, one chain of several): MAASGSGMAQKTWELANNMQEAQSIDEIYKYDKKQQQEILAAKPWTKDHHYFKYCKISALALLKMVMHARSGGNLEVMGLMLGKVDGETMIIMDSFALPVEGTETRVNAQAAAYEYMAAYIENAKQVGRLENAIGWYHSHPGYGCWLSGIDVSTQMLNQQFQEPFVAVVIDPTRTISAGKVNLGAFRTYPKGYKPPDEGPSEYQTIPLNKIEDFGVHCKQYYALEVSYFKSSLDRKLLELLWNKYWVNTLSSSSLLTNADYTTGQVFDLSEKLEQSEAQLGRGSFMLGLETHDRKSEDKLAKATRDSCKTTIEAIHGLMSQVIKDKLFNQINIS
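Test system: purified human Csn5 enzyme expressed in HEK293T cells. Amount: 0.24 nM enzyme. Reagent: SCFSkp2-Nedd8OG substrate at 10 nM final. Schedule: 90 min incubation of compound, enzyme and substrate at room temperature. Detection: fluorescence polarization. Read-out: % inhibition of substrate cleavage by Csn5.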
UHRF1 binding: blocks human UHRF1 binding to methylated DNA | Q96T88 | UHRF1 binding to methylated oligo, TR-FRET | inhibition, % at 4.4 µM | 0.75% of 370,000 active | AID 687016;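 also: UHRF1 SRA domain binding a hemimethylated CpG hairpin DNA probe; 0% = median of test compound wells and 100% = reference inhibitor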
rCAG binder: molecules binding r(CAG) RNA repeats | 1.3% of 370,000 active | r(CAG) RNA repeat, TO-PRO-1 dye displacement fluorescence | inhibition, % at 3 µM;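 active = inhibition above the plate cutoff, the mean of all test compounds on that plate plus 3 SD, cut at about 35% in these data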;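 also: 0% = DMSO alone and 100% = 100 µM mitoxantrone as full dye displacement; higher means more dye released from RNA so lower well fluorescence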
MBD2 inh: MBD2-methylated oligo binding inhibition; Q9UBB5; TR-FRET, MBD2 binding to methylated oligonucleotide; inhibition, % at 4.4 µM; 0.31% of 370,000 active; AID 686964; in the data active = inhibition above about 13%
ATG4B inhibitor: inhibitors of human ATG4B cysteine protease | Q9Y4P1 | ATG4B cleavage of LC3-PLA2, NBD-HPC fluorescence, 1 h | inhibition, % at 8.33 µM | 0.51% of 340,000 active | AID 504462; in the data active = inhibition above about 40%
UHRF1 ctr MBD2: inhibits human UHRF1 binding to methylated oligonucleotide, MBD2 counter-screen | shares compounds with MBD2 inh | TR-FRET | inhibition, % at 4.4 µM | 25% of 1,000 active;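 also: UHRF1 SRA domain binding a labeled hemimethylated CpG hairpin DNA; 0% = vehicle only and 100% = reference inhibitor with vehicle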
MBD2 confirm: confirmation of human MBD2-DBD methylated oligonucleotide binding inhibitors; 26% of 1,000 active; inhibition, % at 4.4 µM; TR-FRET MBD2-DBD binding to methylated oligonucleotide; shares compounds with MBD2 inh; in the data active = inhibition above about 14%
* hit, by the source's call; x = no result given. Sampled rows, rich in hits. Any-hit rate of the full collection: about 3.1%. Rule as the data show it, unless noted: active = inhibition above about 21%; inactive = the rest.

SMILES | LEDGF integ inh | CSN inh | UHRF1 binding | rCAG binder | MBD2 inh | ATG4B inhibitor | UHRF1 ctr MBD2 | MBD2 confirm
Oc1ccc(Br)cc1-c1cc(-c2ccccc2F)[nH]n1 | -4 | -2 | -2 | 18 | 0 | 4 | x | x
O=C(OCC1OC(n2ncc(=O)[nH]c2=O)C(OC(=O)c2ccccc2)C1OC(=O)c1ccccc1)c1ccccc1 (stereo unspecified) | -1 | 7 | 5 | 31 | 28* | -2 | 4 | 1
Cn1c(=O)c2c(ncn2CC2OCCO2)n(C)c1=O | -4 | 4 | 1 | 3 | 35* | 3 | 8 | 2
O=C(O)CC1CC(O)CCC1=O (stereo unspecified) | -1 | 0 | 4 | 1 | 28* | x | 8 | 1
COCCNC(=O)C[C@H]1CC[C@H]2[C@@H](COc3ccc(NS(=O)(=O)c4ccc(Cl)cc4)cc3C(=O)N2C)O1 | 8 | x | 4 | 1 | 10 | x | x | x
COc1ccc(C(=O)COC(=O)CCC(=O)c2cccs2)cc1 | 3 | 1 | -1 | 0 | -1 | -8 | x | x
Cc1ccc(Oc2nc(CN3CCOCC3)nc3sc4c(c23)CCC(C)C4)cc1 (stereo unspecified) | 3 | -6 | -1 | -3 | 14* | -2 | 9 | 4
CC(/C=N/n1c(-c2cc(C)[nH]n2)n[nH]c1=S)=C\c1ccco1 | 0 | 11 | 1 | 4 | -5 | -5 | x | x
CCOc1ccc(-n2c(SCC(=O)Nc3ccccc3-c3ccccc3)nnc2-c2cccs2)cc1 | 2 | x | -2 | 8 | 1 | x | x | x
Cc1cc(NC(=O)C2CCN(S(=O)(=O)c3cnc[nH]3)CC2)ccc1Br | 1 | 2 | 21 | 7 | 14* | -1 | 4 | 2
Cc1ccc(OCc2nnc(SCC(=O)Nc3ccc(S(N)(=O)=O)cc3)n2-c2ccc(Cl)cc2)cc1 | 1 | x | 0 | 11 | -1 | x | x | x
CCNC(=O)CCc1nc(-c2ccc(C(C)C)cc2)no1 | 0 | x | -2 | x | 4 | x | x | x
Cc1ccc(-c2nc3s/c(=C\c4ccco4)c(=O)n3n2)cc1 | 12 | 38* | 30* | 25 | 15* | 3 | 12 | 5
COC(=O)[C@]12C[C@H](CC(=O)N3CCCCC3)C(=O)N(Cc3ccco3)C1=C[C@H](COCc1ccccc1)O[C@@H]2C | 3 | x | 1 | 3 | -6 | x | x | x
COC(=O)[C@]1(CNC(C)=O)CC(=O)N(C)[C@@H]1c1ccccc1 | 0 | x | 1 | 4 | 0 | x | x | x
O=C(COc1ccc2ccccc2c1Br)Nn1cnnc1 | 5 | -7 | 17 | 1 | 19* | 2 | 4 | 2
COc1ccc(C(=O)OCC(=O)c2c[nH]c3ccccc23)cc1OC | 0 | 5 | 22* | 5 | 14* | 5 | 5 | 2
CC1CN(Cc2c(O)ccc3c2oc(=O)c2ccccc23)CC(C)O1 (stereo unspecified) | 5 | -1 | 19 | 2 | 16* | -8 | 3 | 11
CC(=O)Nc1c2c(nn1-c1ccc(C)cc1)CS(=O)(=O)C2 | -3 | 1 | 1 | 1 | 70* | -4 | 3 | 1
COc1nc(-c2cccc([N+](=O)[O-])c2)nc2ccccc12 | -5 | -1 | -1 | 2 | -2 | -5 | x | x
COCCCN1C(=O)[C@H](CC(=O)NCc2ccc(OC)c(OC)c2)[C@]2(C(=O)OC)CCCCC=C12 | 0 | x | -1 | 2 | -6 | x | x | x
Cc1cc(C)cc(CC2CC(=O)N(c3cc(C)ccc3C)C2=O)c1 (stereo unspecified) | -1 | -2 | -1 | -7 | -2 | -5 | x | x
